Measurements from ChEMBL document CHEMBL4251626, “4β-amidotriazole linked podophyllotoxin congeners: DNA topoisomerase-IIα inhibition and potential anticancer agents for prostate cancer” (Eur J Med Chem, 2018).

How the values were obtained:
HepG2 = assay: Antiproliferative activity against human HepG2 cells after 48 hrs by MTT assay; assay type: functional, cell-based; conditions: HepG2, 48 h
How it was run: (§1)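 Cells in DMEM/10% FBS pre-incubated 24 h at 37 °C, then compound-treated 48 h (10 mM DMSO stock diluted in medium). MTT (10 µL of 5 mg/mL) added for 4 h; formazan dissolved in DMSO, absorbance read at 570 nm. IC50 = 50% inhibitory concentration, mean of three individual experiments.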

HeLa = assay: Antiproliferative activity against human HeLa cells after 48 hrs by MTT assay; assay type: functional, cell-based; how it was run: as §1
HT-29 = assay: Antiproliferative activity against human HT-29 cells after 48 hrs by MTT assay; assay type: functional, cell-based; conditions: HT-29, 48 h; how it was run: as §1
MCF7 = assay: Antiproliferative activity against human MCF7 cells after 48 hrs by MTT assay; assay type: functional, cell-based; conditions: MCF7, 48 h; how it was run: as §1
A549 = assay: Antiproliferative activity against human A549 cells after 48 hrs by MTT assay; assay type: functional, cell-based; conditions: A549, 48 h; how it was run: as §1
NIH3T3 = assay: Antiproliferative activity against mouse NIH/3T3 cells after 48 hrs by MTT assay; assay type: cell-based; conditions: NIH3T3, 48 h; how it was run: as §1
DU-145 = assay: Antiproliferative activity against human DU145 cells after 48 hrs by MTT assay; assay type: functional, cell-based; conditions: DU-145, 48 h; how it was run: as §1

Structure (SMILES)	IC50 (HepG2) [µM]	IC50 (HeLa) [µM]	IC50 (HT-29) [µM]	IC50 (MCF7) [µM]	IC50 (A549) [µM]	IC50 (NIH3T3) [µM]	IC50 (DU-145) [µM]
COc1cc([C@@H]2c3cc4c(cc3C(NC(=O)c3cn(Cc5cccc(Oc6ccccc6)c5)nn3)[C@H]3COC(=O)[C@H]23)OCO4)cc(OC)c1OC (single isomer, unassigned)	6.6	22.7	40.5	4.4	8.65	88.4	5.68
COc1cc([C@@H]2c3cc4c(cc3C(NC(=O)c3cn(Cc5ccc(Cl)cc5)nn3)[C@H]3COC(=O)[C@H]23)OCO4)cc(OC)c1OC (single isomer, unassigned)	3.54	3.57	23.7	5.3	8.06	81.3	2.37
COc1cc(Cn2cc(C(=O)NC3c4cc5c(cc4[C@@H](c4cc(OC)c(OC)c(OC)c4)[C@H]4C(=O)OC[C@H]34)OCO5)nn2)cc(OC)c1 (single isomer, unassigned)	14.2	25.8	27.4	13.9	32.4	81.3	14.6
COc1cc([C@@H]2c3cc4c(cc3C(NC(=O)c3cn(-c5ccccc5)nn3)[C@H]3COC(=O)[C@H]23)OCO4)cc(OC)c1OC (single isomer, unassigned)	1.94	2.47	5.37	1.45	1.82	53.9	1.31
COc1cccc(Cn2cc(C(=O)NC3c4cc5c(cc4[C@@H](c4cc(OC)c(OC)c(OC)c4)[C@H]4C(=O)OC[C@H]34)OCO5)nn2)c1 (single isomer, unassigned)	9.88	22.6	31.3	7.71	21.3	74.1	12.4
COc1cc([C@@H]2c3cc4c(cc3C(NC(=O)c3cn(Cc5ccccc5)nn3)[C@H]3COC(=O)[C@H]23)OCO4)cc(OC)c1OC (single isomer, unassigned)	13.1	18.8	19.1	13.7	13.3	67	17.1
COc1cc(OC)cc(-n2cc(C(=O)NC3c4cc5c(cc4[C@@H](c4cc(OC)c(OC)c(OC)c4)[C@H]4C(=O)OC[C@H]34)OCO5)nn2)c1 (single isomer, unassigned)	13.8	17	19.6	8.66	17.7	77	11.7
COc1cc(Cn2cc(C(=O)NC3c4cc5c(cc4[C@@H](c4cc(OC)c(OC)c(OC)c4)[C@H]4C(=O)OC[C@H]34)OCO5)nn2)cc(OC)c1OC (single isomer, unassigned)	0.957	10.2	8.54	7.34	14.7	62	8.54
COc1ccc(Cn2cc(C(=O)NC3c4cc5c(cc4[C@@H](c4cc(OC)c(OC)c(OC)c4)[C@H]4C(=O)OC[C@H]34)OCO5)nn2)cc1OC (single isomer, unassigned)	12.7	12.4	13.5	12.2	19.6	83.8	13.5
COc1cc([C@@H]2c3cc4c(cc3C(NC(=O)c3cn(-c5ccc6c(c5)OCO6)nn3)[C@H]3COC(=O)[C@H]23)OCO4)cc(OC)c1OC (single isomer, unassigned)	9.94	47.7	17.9	7.61	0.974	67.2	8.92
COc1cc([C@@H]2c3cc4c(cc3C(NC(=O)c3cn(Cc5ccc(F)cc5)nn3)[C@H]3COC(=O)[C@H]23)OCO4)cc(OC)c1OC (single isomer, unassigned)	34.1	29	78.3	19.1	75.7	91.1	22.8
COc1cc([C@@H]2c3cc4c(cc3C(NC(=O)c3cn(Cc5ccc6c(c5)OCO6)nn3)[C@H]3COC(=O)[C@H]23)OCO4)cc(OC)c1OC (single isomer, unassigned)	26.6	32.9	36.4	34.5	34.5	69.5	27.7
COc1cc([C@@H]2c3cc4c(cc3C(NC(=O)c3cn(-c5ccc(F)cc5)nn3)[C@H]3COC(=O)[C@H]23)OCO4)cc(OC)c1OC (single isomer, unassigned)	10.9	78.6	13.8	6.7	14.1	98.1	9.44
COc1cc([C@@H]2c3cc4c(cc3[C@H](O)[C@H]3COC(=O)[C@H]23)OCO4)cc(OC)c1OC [PODOFILOX]	6.63	3.45	4.78	3.06	4.6		4.15
COc1cc([C@@H]2c3cc4c(cc3C(NC(=O)c3cn(Cc5ccc(C(F)(F)F)cc5)nn3)[C@H]3COC(=O)[C@H]23)OCO4)cc(OC)c1OC (single isomer, unassigned)	20.4	26.6	66.4	21.9	27.8	75.5	32.9
COc1ccc(Cn2cc(C(=O)NC3c4cc5c(cc4[C@@H](c4cc(OC)c(OC)c(OC)c4)[C@H]4C(=O)OC[C@H]34)OCO5)nn2)cc1 (single isomer, unassigned)	1.96	3.46	17.5	3.32	5.82	67	1.76
COc1cc([C@@H]2c3cc4c(cc3C(NC(=O)c3cn(-c5cc(OC)c(OC)c(OC)c5)nn3)[C@H]3COC(=O)[C@H]23)OCO4)cc(OC)c1OC (single isomer, unassigned)	0.957	10.2	8.54	7.34	14.7	79.6	8.54
COc1ccc(-n2cc(C(=O)NC3c4cc5c(cc4[C@@H](c4cc(OC)c(OC)c(OC)c4)[C@H]4C(=O)OC[C@H]34)OCO5)nn2)cc1OC (single isomer, unassigned)	11.7	18.6	15.1	8.04	12.2	66.2	14.5
